Measured values pooled from the literature.
Protocols differ between the studies behind these lines.
Target: Myotonin-protein kinase (DMPK, Homo sapiens, UniProt Q09013)
One construct used (Q09013 1-629): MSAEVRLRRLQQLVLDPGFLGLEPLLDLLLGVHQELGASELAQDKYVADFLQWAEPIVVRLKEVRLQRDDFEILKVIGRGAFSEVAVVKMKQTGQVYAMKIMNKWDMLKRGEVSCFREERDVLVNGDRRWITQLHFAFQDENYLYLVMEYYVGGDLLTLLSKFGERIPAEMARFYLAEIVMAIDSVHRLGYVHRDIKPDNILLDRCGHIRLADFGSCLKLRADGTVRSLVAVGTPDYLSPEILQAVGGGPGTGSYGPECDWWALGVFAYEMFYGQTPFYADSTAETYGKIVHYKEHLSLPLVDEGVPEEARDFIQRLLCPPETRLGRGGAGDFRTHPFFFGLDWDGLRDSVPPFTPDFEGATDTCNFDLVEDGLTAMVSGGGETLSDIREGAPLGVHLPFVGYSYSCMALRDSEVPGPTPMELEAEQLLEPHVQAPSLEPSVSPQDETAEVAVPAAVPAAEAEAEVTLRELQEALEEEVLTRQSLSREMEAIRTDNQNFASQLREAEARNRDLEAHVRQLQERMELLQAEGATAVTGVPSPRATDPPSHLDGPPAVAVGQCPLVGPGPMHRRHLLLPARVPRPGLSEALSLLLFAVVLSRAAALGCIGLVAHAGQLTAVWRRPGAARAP

Compound	observed	method	tested at	remaining binding
CN(C)c1ncc(F)c(-c2cnn3ncccc23)n1	binding		1 µM	100%
CNC(=O)[C@@H]1CC[C@@H](n2c(-c3ccc4cnccc4c3)nc3ccc(C(=O)NCc4cccc(C(N)=O)c4)cc32)C1	binding	competition with immobilised ligand	1 µM	86%
COc1ccnn2ncc(-c3ccnc(N(C)C)n3)c12	binding		1 µM	100%
O=C(Nc1c[nH]nc1C(=O)NC1CCNCC1)c1cc(F)cc(F)c1	binding	competition with immobilised ligand	1 µM	100%
O=C(NCCCC1CCCCC1)c1ccc(CNC(=O)c2cnn(-c3ccccc3)c2C(F)(F)F)cc1	cell-free assay	competition with immobilised ligand	0.1 µM	83%
C[C@@H](c1ccc(-n2cnc3c(N)ncnc32)cc1)N1CCc2nn(C)c(Cc3ccccc3)c2C1=O	binding	competition with immobilised ligand	0.1 µM	86%
COc1cnc(Nc2cccc(S(N)(=O)=O)c2)nc1N1CCN(c2ccccc2)CC1	binding	competition with immobilised ligand	1 µM	100%
CN(c1nccc(-c2cnn3ncccc23)n1)C1CC1	binding		1 µM	100%
c1cncc(-c2cccc(Nc3nccc(NC4CCCCC4)n3)c2)c1	binding	competition with immobilised ligand	10 µM	100%
CNC(=O)c1ccc(Nc2ncc(C(F)(F)F)c(NCc3nccnc3N(C)S(C)(=O)=O)n2)cc1	cell-free assay	competition with immobilised ligand	0.1 µM	16%
Cc1cnc(Nc2ccc(C(=O)N3CCC(N4CCCC4)CC3)cc2)nc1-c1cc2ccccc2s1	binding	competition with immobilised ligand	1 µM	100%
CN(C)c1nccc(-c2cnc3ncccn23)n1	binding		1 µM	82%
O=C1CCc2cc(Nc3cc(OC4CCOCC4)c([N+](=O)[O-])cc3Cl)ccc2N1	cell-free assay	competition with immobilised ligand	1 µM	96%
C=CC(=O)N1CCC(C(=O)NCC(=O)N2CCN(c3nc(-c4cnc(N)nc4C(F)F)nc(N4CCOCC4)n3)CC2)CC1	binding	competition with immobilised ligand	1 µM	87%
O=C(c1ccc(Nc2ncc(Cl)c(-c3ccc(Cl)s3)n2)cc1)N1CCC(N2CCCC2)CC1	binding	competition with immobilised ligand	1 µM	100%
C[C@H](c1cccc(C#N)c1)n1cc(Cl)cc(C(N)=O)c1=N	cell-free assay	competition with immobilised ligand	1 µM	100%
N[C@H]1CCN(c2nccc(-c3cnn4ncccc34)n2)C1	binding		1 µM	57%
Nc1cnc(N2CCc3cc(S(=O)(=O)Nc4c(F)cc(Cl)cc4F)cc(N4CCCC4=O)c32)nc1	cell-free assay	competition with immobilised ligand	1 µM	100%
O=C(c1ccc(Nc2ncc(Cl)c(-c3cc4ccccc4s3)n2)cc1)N1CCC(N2CCCC2)CC1	binding	competition with immobilised ligand	1 µM	75%
C[C@@H]1CCN(c2nccc(-c3cnn4ncccc34)n2)C1	binding		1 µM	90%
O=c1nc(-c2ccccn2)sc2ccccc12	binding	competition with immobilised ligand	1 µM	100%
CCN1CCN(Cc2ccc(C(=O)Nc3ccc(C)c(Oc4ccc5c(c4)CC(=O)N5)c3)cc2C(F)(F)F)CC1	binding	competition with immobilised ligand	1 µM	88%
